Source: ChEMBL document CHEMBL5303300, “EUbOPEN Chemogenomics Library - Multiplex” (2023)
Where “and” joins values, the source holds several entries; their conditions need not be identical. Equal entries are not always repeated.

Test system: HEK-293T
Experiment: Multiplex assay against HEK293T
Format: toxicity, cell-based
Settings: human, number of replicates 2
How it was run: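 Live cells were stained at seeding with Hoechst33342, BioTracker Green Microtubule Cytoskeleton Dye, MitoTracker Red and Annexin V Alexa Fluor 680. Following compound addition, they were imaged on a CQ1 microscope at 37°C and 5% CO2 and gated by CellPathfinder machine learning into Hoechst high-intensity objects or normal cells, with normal cells split into healthy, pyknosed or fragmented nuclei and pyknosed cells into mitotic or apoptotic. Tubulin, mitochondrial-mass and membrane-permeability phenotypes are per cents of healthy-nucleus cells.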

[1] = 12 h, 1 µM, compound concentration 1 uM
[2] = 12 h, 10 µM, compound concentration 10 uM
[3] = 24 h, 1 µM, compound concentration 1 uM
[4] = 24 h, 10 µM, compound concentration 10 uM
[5] = 48 h, 1 µM, compound concentration 1 uM
[6] = 48 h, 10 µM, compound concentration 10 uM

SMILES: COc1ccc(F)c(F)c1C(=O)c1cnc(NC2CCN(S(C)(=O)=O)CC2)nc1N [RG-547]
- Population Apoptotic (%) [1]: 71% and 70%
- Population Fragmented Nuclei (%) [1]: 1% and 3%
- Population Healthy Nuclei (%) [1]: 86% and 87%
- Population Hoechst High Intensity Objects (%) [1]: 8%
- Population Membrane Permeable-Phenotype (%) [1]: 4%
- Population Mitochondria Different-Phenotype (%) [1]: 21% and 18%
- Population Mitotic Cells (%) [1]: 28% and 29%
- Population Normal (%) [1]: 91%
- Population Pyknosed Nuclei (%) [1]: 11% and 8%
- Population Tubulin-Different-Phenotype (%) [1]: 57% and 48%
- Total Cell Count [1]: 469 and 554
- Population Apoptotic (%) [2]: 62% and 82%
- Population Fragmented Nuclei (%) [2]: 3% and 4%
- Population Healthy Nuclei (%) [2]: 91% and 86%
- Population Hoechst High Intensity Objects (%) [2]: 8% and 11%
- Population Membrane Permeable-Phenotype (%) [2]: 2% and 1%
- Population Mitochondria Different-Phenotype (%) [2]: 24% and 33%
- Population Mitotic Cells (%) [2]: 37% and 17%
- Population Normal (%) [2]: 91% and 88%
- Population Pyknosed Nuclei (%) [2]: 5% and 8%
- Population Tubulin-Different-Phenotype (%) [2]: 59% and 65%
- Total Cell Count [2]: 491 and 448
- Population Apoptotic (%) [3]: 86% and 67%
- Population Fragmented Nuclei (%) [3]: 3% and 5%
- Population Healthy Nuclei (%) [3]: 90% and 87%
- Population Hoechst High Intensity Objects (%) [3]: 5% and 7%
- Population Membrane Permeable-Phenotype (%) [3]: 5% and 3%
- Population Mitochondria Different-Phenotype (%) [3]: 8% and 9%
- Population Mitotic Cells (%) [3]: 13% and 32%
- Population Normal (%) [3]: 94% and 92%
- Population Pyknosed Nuclei (%) [3]: 5% and 7%
- Population Tubulin-Different-Phenotype (%) [3]: 33% and 37%
- Total Cell Count [3]: 670 and 592
- Population Apoptotic (%) [4]: 63% and 66%
- Population Fragmented Nuclei (%) [4]: 4% and 2%
- Population Healthy Nuclei (%) [4]: 89% and 87%
- Population Hoechst High Intensity Objects (%) [4]: 9% and 15%
- Population Membrane Permeable-Phenotype (%) [4]: 0%
- Population Mitochondria Different-Phenotype (%) [4]: 42% and 37%
- Population Mitotic Cells (%) [4]: 36% and 33%
- Population Normal (%) [4]: 90% and 84%
- Population Pyknosed Nuclei (%) [4]: 6% and 9%
- Population Tubulin-Different-Phenotype (%) [4]: 63% and 61%
- Total Cell Count [4]: 395 and 403
- Population Apoptotic (%) [5]: 61% and 72%
- Population Fragmented Nuclei (%) [5]: 11%
- Population Healthy Nuclei (%) [5]: 86%
- Population Hoechst High Intensity Objects (%) [5]: 5%
- Population Membrane Permeable-Phenotype (%) [5]: 1% and 2%
- Population Mitochondria Different-Phenotype (%) [5]: 2% and 4%
- Population Mitotic Cells (%) [5]: 38% and 27%
- Population Normal (%) [5]: 94%
- Population Pyknosed Nuclei (%) [5]: 1%
- Population Tubulin-Different-Phenotype (%) [5]: 24% and 25%
- Total Cell Count [5]: 841 and 644
- Population Apoptotic (%) [6]: 73% and 80%
- Population Fragmented Nuclei (%) [6]: 5%
- Population Healthy Nuclei (%) [6]: 89% and 84%
- Population Hoechst High Intensity Objects (%) [6]: 17% and 13%
- Population Membrane Permeable-Phenotype (%) [6]: 0%
- Population Mitochondria Different-Phenotype (%) [6]: 50% and 55%
- Population Mitotic Cells (%) [6]: 26% and 20%
- Population Normal (%) [6]: 82% and 86%
- Population Pyknosed Nuclei (%) [6]: 5% and 10%
- Population Tubulin-Different-Phenotype (%) [6]: 67% and 65%
- Total Cell Count [6]: 329 and 336

SMILES: CNc1ncc2cc(-c3ccc(-c4cccc(C)n4)cc3Cl)c(=O)n(C[C@H]3OC[C@H](N)CO3)c2n1
- Population Apoptotic (%) [1]: 57% and 63%
- Population Fragmented Nuclei (%) [1]: 2%
- Population Healthy Nuclei (%) [1]: 85% and 82%
- Population Hoechst High Intensity Objects (%) [1]: 5% and 6%
- Population Membrane Permeable-Phenotype (%) [1]: 7% and 3%
- Population Mitochondria Different-Phenotype (%) [1]: 8% and 9%
- Population Mitotic Cells (%) [1]: 42% and 36%
- Population Normal (%) [1]: 94% and 93%
- Population Pyknosed Nuclei (%) [1]: 11% and 15%
- Population Tubulin-Different-Phenotype (%) [1]: 28% and 30%
- Total Cell Count [1]: 581 and 605
- Population Apoptotic (%) [2]: 36% and 26%
- Population Fragmented Nuclei (%) [2]: 6% and 8%
- Population Healthy Nuclei (%) [2]: 79% and 76%
- Population Hoechst High Intensity Objects (%) [2]: 30%
- Population Membrane Permeable-Phenotype (%) [2]: 25% and 20%
- Population Mitochondria Different-Phenotype (%) [2]: 7% and 6%
- Population Mitotic Cells (%) [2]: 63% and 73%
- Population Normal (%) [2]: 69%
- Population Pyknosed Nuclei (%) [2]: 13% and 15%
- Population Tubulin-Different-Phenotype (%) [2]: 57% and 65%
- Total Cell Count [2]: 885 and 788
- Population Apoptotic (%) [3]: 51% and 54%
- Population Fragmented Nuclei (%) [3]: 3%
- Population Healthy Nuclei (%) [3]: 88% and 85%
- Population Hoechst High Intensity Objects (%) [3]: 3% and 5%
- Population Membrane Permeable-Phenotype (%) [3]: 2% and 3%
- Population Mitochondria Different-Phenotype (%) [3]: 2% and 5%
- Population Mitotic Cells (%) [3]: 48% and 45%
- Population Normal (%) [3]: 96% and 94%
- Population Pyknosed Nuclei (%) [3]: 8% and 11%
- Population Tubulin-Different-Phenotype (%) [3]: 11% and 16%
- Total Cell Count [3]: 923 and 803
- Population Apoptotic (%) [4]: 20%
- Population Fragmented Nuclei (%) [4]: 6% and 8%
- Population Healthy Nuclei (%) [4]: 68% and 69%
- Population Hoechst High Intensity Objects (%) [4]: 31% and 34%
- Population Membrane Permeable-Phenotype (%) [4]: 18% and 11%
- Population Mitochondria Different-Phenotype (%) [4]: 4% and 3%
- Population Mitotic Cells (%) [4]: 79%
- Population Normal (%) [4]: 68% and 65%
- Population Pyknosed Nuclei (%) [4]: 25% and 22%
- Population Tubulin-Different-Phenotype (%) [4]: 52% and 46%
- Total Cell Count [4]: 1101 and 1092
- Population Apoptotic (%) [5]: 20% and 34%
- Population Fragmented Nuclei (%) [5]: 9% and 6%
- Population Healthy Nuclei (%) [5]: 85% and 88%
- Population Hoechst High Intensity Objects (%) [5]: 6% and 5%
- Population Membrane Permeable-Phenotype (%) [5]: 3% and 2%
- Population Mitochondria Different-Phenotype (%) [5]: 0% and 2%
- Population Mitotic Cells (%) [5]: 80% and 65%
- Population Normal (%) [5]: 93% and 94%
- Population Pyknosed Nuclei (%) [5]: 4%
- Population Tubulin-Different-Phenotype (%) [5]: 7% and 9%
- Total Cell Count [5]: 1888 and 1385
- Population Apoptotic (%) [6]: 13% and 10%
- Population Fragmented Nuclei (%) [6]: 4% and 6%
- Population Healthy Nuclei (%) [6]: 68% and 70%
- Population Hoechst High Intensity Objects (%) [6]: 28% and 30%
- Population Membrane Permeable-Phenotype (%) [6]: 11% and 4%
- Population Mitochondria Different-Phenotype (%) [6]: 2% and 1%
- Population Mitotic Cells (%) [6]: 86% and 89%
- Population Normal (%) [6]: 71% and 69%
- Population Pyknosed Nuclei (%) [6]: 26% and 22%
- Population Tubulin-Different-Phenotype (%) [6]: 26% and 21%
- Total Cell Count [6]: 1638 and 1597

SMILES: COc1ccc(CC[C@@H](OC(=O)[C@@H]2CCCCN2C(=O)[C@H](c2cc(OC)c(OC)c(OC)c2)C2CCCCC2)c2cccc(OCCN3CCOCC3)c2)cc1OC
- Population Apoptotic (%) [1]: 53% and 42%
- Population Fragmented Nuclei (%) [1]: 5% and 3%
- Population Healthy Nuclei (%) [1]: 82% and 83%
- Population Hoechst High Intensity Objects (%) [1]: 7% and 6%
- Population Membrane Permeable-Phenotype (%) [1]: 7% and 6%
- Population Mitochondria Different-Phenotype (%) [1]: 27% and 28%
- Population Mitotic Cells (%) [1]: 46% and 57%
- Population Normal (%) [1]: 92% and 93%
- Population Pyknosed Nuclei (%) [1]: 11% and 12%
- Population Tubulin-Different-Phenotype (%) [1]: 77% and 92%
- Total Cell Count [1]: 574 and 636
- Population Apoptotic (%) [2]: 70% and 68%
- Population Fragmented Nuclei (%) [2]: 2%
- Population Healthy Nuclei (%) [2]: 85% and 83%
- Population Hoechst High Intensity Objects (%) [2]: 10% and 11%
- Population Membrane Permeable-Phenotype (%) [2]: 2%
- Population Mitochondria Different-Phenotype (%) [2]: 75% and 72%
- Population Mitotic Cells (%) [2]: 29% and 31%
- Population Normal (%) [2]: 89% and 88%
- Population Pyknosed Nuclei (%) [2]: 12% and 13%
- Population Tubulin-Different-Phenotype (%) [2]: 68% and 58%
- Total Cell Count [2]: 560 and 485
- Population Apoptotic (%) [3]: 46% and 44%
- Population Fragmented Nuclei (%) [3]: 9% and 4%
- Population Healthy Nuclei (%) [3]: 81% and 86%
- Population Hoechst High Intensity Objects (%) [3]: 10% and 8%
- Population Membrane Permeable-Phenotype (%) [3]: 8% and 7%
- Population Mitochondria Different-Phenotype (%) [3]: 12% and 18%
- Population Mitotic Cells (%) [3]: 53% and 55%
- Population Normal (%) [3]: 89% and 91%
- Population Pyknosed Nuclei (%) [3]: 8%
- Population Tubulin-Different-Phenotype (%) [3]: 64% and 80%
- Total Cell Count [3]: 873 and 879
- Population Apoptotic (%) [4]: 72% and 63%
- Population Fragmented Nuclei (%) [4]: 2%
- Population Healthy Nuclei (%) [4]: 82% and 81%
- Population Hoechst High Intensity Objects (%) [4]: 8% and 13%
- Population Membrane Permeable-Phenotype (%) [4]: 0%
- Population Mitochondria Different-Phenotype (%) [4]: 89% and 88%
- Population Mitotic Cells (%) [4]: 27% and 36%
- Population Normal (%) [4]: 91% and 86%
- Population Pyknosed Nuclei (%) [4]: 14% and 15%
- Population Tubulin-Different-Phenotype (%) [4]: 56% and 52%
- Total Cell Count [4]: 512 and 487
- Population Apoptotic (%) [5]: 30% and 18%
- Population Fragmented Nuclei (%) [5]: 8% and 13%
- Population Healthy Nuclei (%) [5]: 87% and 83%
- Population Hoechst High Intensity Objects (%) [5]: 9% and 8%
- Population Membrane Permeable-Phenotype (%) [5]: 6%
- Population Mitochondria Different-Phenotype (%) [5]: 5% and 4%
- Population Mitotic Cells (%) [5]: 69% and 81%
- Population Normal (%) [5]: 90% and 91%
- Population Pyknosed Nuclei (%) [5]: 3% and 2%
- Population Tubulin-Different-Phenotype (%) [5]: 67% and 48%
- Total Cell Count [5]: 1619 and 1643
- Population Apoptotic (%) [6]: 84% and 73%
- Population Fragmented Nuclei (%) [6]: 3% and 5%
- Population Healthy Nuclei (%) [6]: 84% and 83%
- Population Hoechst High Intensity Objects (%) [6]: 9% and 11%
- Population Membrane Permeable-Phenotype (%) [6]: 1%
- Population Mitochondria Different-Phenotype (%) [6]: 79% and 83%
- Population Mitotic Cells (%) [6]: 15% and 26%
- Population Normal (%) [6]: 90% and 88%
- Population Pyknosed Nuclei (%) [6]: 11%
- Population Tubulin-Different-Phenotype (%) [6]: 62% and 60%
- Total Cell Count [6]: 551 and 526
